Experimental data taken from ChEMBL document CHEMBL4725282, “Discovery of a Conformationally Constrained Oxazolidinone with Improved Safety and Efficacy Profiles for the Treatment of Multidrug-Resistant Tuberculosis” (J Med Chem, 2020).
Values after ≈ are worked out from the molar mass of the structure shown.

Legend:
[1] = Ratio of MIC for antitubercular activity against linezolid-resistant Mycobacterium tuberculosis to MIC for antitubercular activity against Mycobacterium tuberculosis H37Rv; assay type: functional
[2] = system: Mycobacterium tuberculosis; assay: Antitubercular activity against linezolid-resistant Mycobacterium tuberculosis incubated for 7 days by microplate alamar blue assay; assay type: functional; conditions: 168 h, time 7 day
Summary of the method: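 MIC determined by microplate alamar blue assay (MABA) following a published protocol.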

Structure (SMILES)	Ratio [1]	MIC [2]
CC(=O)NC[C@@H]1OC(=O)N2c3cc(F)c(N4CC[S+]([O-])CC4)cc3OC[C@@H]12	4	6.68 µg/mL (≈ 16.8 µM)
CC(=O)NC[C@@H]1OC(=O)N2c3cc(F)c(N4CCSCC4)cc3OC[C@@H]12 [listing 1 of 2 here]	–	0.24 µg/mL (≈ 0.629 µM)
CC(=O)NC[C@@H]1OC(=O)N2c3cc(F)c(N4CCSCC4)cc3OC[C@@H]12 [listing 2 of 2 here]	4	–
NNC(=O)c1ccncc1 [ISONIAZID]	–	0.04 µg/mL (≈ 0.292 µM)
CC(=O)NC[C@H]1CN(c2ccc(N3CCOCC3)c(F)c2)C(=O)O1 [LINEZOLID]	–	3.92 µg/mL (≈ 11.6 µM)
CO[C@H]1/C=C/O[C@@]2(C)Oc3c(C)c(O)c4c(O)c(c(/C=N/N5CCN(C)CC5)c(O)c4c3C2=O)NC(=O)/C(C)=C\C=C\[C@H](C)[C@H](O)[C@@H](C)[C@@H](O)[C@@H](C)[C@H](OC(C)=O)[C@@H]1C [RIFAMPIN]	–	0.03 µg/mL (≈ 0.0365 µM)
CC(=O)NC[C@H]1CN(c2ccc(N3CCSCC3)c(F)c2)C(=O)O1 [SUTEZOLID]	4	0.96 µg/mL (≈ 2.72 µM)
